Here are results for six compounds from ChEMBL document CHEMBL1158460, “Heterobiaryl human immunodeficiency virus entry inhibitors” (J Med Chem, 2009).

For orientation: pIC50 means the negative decadic logarithm of the IC50, by convention in mol/L. As usually defined, the CC50 is the concentration that lowers cell viability or growth by half. Read a low CC50 as harm at low concentration.

pIC50: −log10 of the molar value.

Target in the first data set: not listed separately
In words: Inhibition of HIV1 3B recombinant gp120/sCD4 binding interaction by ELISA.
Settings: not given
The method, boiled down:
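Competitive ELISA of soluble CD4 binding to gp120 from HIV IIIB. Bound CD4 was detected with an anti-CD4 monoclonal antibody, then a peroxidase-labelled anti-mouse antibody. The read-out was the 50% inhibitory dose.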
Background: An ELISA detects its analyte on a solid surface through an enzyme-linked reagent.
Consider `COc1ncc(OC)c2c(C(=O)C(=O)N3CCN(C(=O)c4ccccc4)CC3)c[nH]c12`, for which the pIC50 is 5.62.

Turning to `COc1cc(-c2cc(C)no2)ccc1C(=O)C(=O)N1CCN(C(=O)c2ccccc2)C[C@H]1C`, the pIC50 is 6.64.

`C[C@@H]1CN(C(=O)c2ccccc2)CCN1C(=O)C(=O)c1ccc(-c2cc[nH]n2)nc1`: the negative-log IC50 (pIC50) was below 5.00.

For the compound `Cc1cc(-c2ccc(C(=O)C(=O)N3CCN(C(=O)c4ccccc4)C[C@H]3C)c(O)c2)on1`, the pIC50 is below 5.00.

As for `CC1CN(C(=O)c2ccccc2)CCN1C(=O)C(=O)c1ccc(-c2cc[nH]n2)cc1` (racemic), the negative logarithm of the IC50 (pIC50) is 5.62.

Regarding `COc1ccnc2[nH]cc(C(=O)C(=O)N3CCN(C(=O)c4ccccc4)C[C@H]3C)c12`, the pIC50 is 6.03.

The test system of the next data set is Human immunodeficiency virus. The data set can be described thus: Antiviral activity against HIV isolate 584.000 058 by replication assay. The class given is functional, organism-based. As to conditions: Human immunodeficiency virus 1, isolate 584.000 058.
For the compound `COc1ncc(OC)c2c(C(=O)C(=O)N3CCN(C(=O)c4ccccc4)CC3)c[nH]c12`, the negative logarithm of the IC50 (pIC50) was 7.22.

Compound `COc1cc(-c2cc(C)no2)ccc1C(=O)C(=O)N1CCN(C(=O)c2ccccc2)C[C@H]1C` had a pIC50 of 7.66.

For `COc1ccnc2[nH]cc(C(=O)C(=O)N3CCN(C(=O)c4ccccc4)C[C@H]3C)c12`, the pIC50 is 7.42.

For another data set, the system named is Human immunodeficiency virus. In words: Antiviral activity against HIV isolate 584.000 060 by replication assay. The data set is classed as functional, organism-based. The settings on record: Human immunodeficiency virus 1, isolate 584.000 060.
With `COc1ncc(OC)c2c(C(=O)C(=O)N3CCN(C(=O)c4ccccc4)CC3)c[nH]c12`, the pIC50 is 7.85.

`COc1cc(-c2cc(C)no2)ccc1C(=O)C(=O)N1CCN(C(=O)c2ccccc2)C[C@H]1C` had a pIC50 of 7.77.

On to `COc1ccnc2[nH]cc(C(=O)C(=O)N3CCN(C(=O)c4ccccc4)C[C@H]3C)c12`, for which the negative logarithm of the IC50 (pIC50) is 7.62.

For another data set, the system named is Human immunodeficiency virus. In words: Antiviral activity against HIV isolate 584.000 227 by replication assay. The data set is classed as functional, organism-based. The settings on record: Human immunodeficiency virus 1, isolate 584.000 227.
In turn, `COc1ncc(OC)c2c(C(=O)C(=O)N3CCN(C(=O)c4ccccc4)CC3)c[nH]c12` showed a pIC50 of 7.66.

`COc1cc(-c2cc(C)no2)ccc1C(=O)C(=O)N1CCN(C(=O)c2ccccc2)C[C@H]1C` showed a pIC50 of 5.74.

Regarding `COc1ccnc2[nH]cc(C(=O)C(=O)N3CCN(C(=O)c4ccccc4)C[C@H]3C)c12`, the pIC50 was 6.37.

The subject of the next data set is Human immunodeficiency virus. The data set can be described thus: Antiviral activity against HIV isolate 584.000 066 by replication assay. The class given is functional, organism-based. As to conditions: Human immunodeficiency virus 1, isolate 584.000 066.
For the compound `COc1ncc(OC)c2c(C(=O)C(=O)N3CCN(C(=O)c4ccccc4)CC3)c[nH]c12`, the pIC50 was 7.96.

The compound `COc1cc(-c2cc(C)no2)ccc1C(=O)C(=O)N1CCN(C(=O)c2ccccc2)C[C@H]1C` had a pIC50 of 6.56.

In turn, `COc1ccnc2[nH]cc(C(=O)C(=O)N3CCN(C(=O)c4ccccc4)C[C@H]3C)c12` gave a pIC50 of 6.72.

Tested on in another data set: not listed separately
The data set can be described thus: Cytotoxicity against human U87 cells coexpressing CD4, CxCR4 receptors after 72 hrs. The class given is cell-based, U-87MG ATCC. The settings on record: U87 cells coexpressing CD4 and CXCR4 receptors.
`COc1ncc(OC)c2c(C(=O)C(=O)N3CCN(C(=O)c4ccccc4)CC3)c[nH]c12` returned a CC50 at 72 h above 40000 nM.

`COc1cc(-c2cc(C)no2)ccc1C(=O)C(=O)N1CCN(C(=O)c2ccccc2)C[C@H]1C` registered a CC50 at 72 h above 40000 nM.

`C[C@@H]1CN(C(=O)c2ccccc2)CCN1C(=O)C(=O)c1ccc(-c2cc[nH]n2)nc1` gave a CC50 at 72 h above 40000 nM.

Regarding `Cc1cc(-c2ccc(C(=O)C(=O)N3CCN(C(=O)c4ccccc4)C[C@H]3C)c(O)c2)on1`, the CC50 at 72 h was above 40000 nM.

Take `CC1CN(C(=O)c2ccccc2)CCN1C(=O)C(=O)c1ccc(-c2cc[nH]n2)cc1` (racemic): the CC50 at 72 h was above 40000 nM.

`COc1ccnc2[nH]cc(C(=O)C(=O)N3CCN(C(=O)c4ccccc4)C[C@H]3C)c12`: the CC50 at 72 h is above 40000 nM.

A further data set relates to Human immunodeficiency virus. In words: Antiviral activity against HIV isolate 589.000 033 by replication assay. The data set is classed as functional, organism-based. As to conditions: Human immunodeficiency virus 1, isolate 589.000 033.
Compound `COc1ncc(OC)c2c(C(=O)C(=O)N3CCN(C(=O)c4ccccc4)CC3)c[nH]c12` gave a pIC50 of 7.47.

The compound `COc1cc(-c2cc(C)no2)ccc1C(=O)C(=O)N1CCN(C(=O)c2ccccc2)C[C@H]1C` gave a negative-log IC50 (pIC50) of 7.96.

Compound `COc1ccnc2[nH]cc(C(=O)C(=O)N3CCN(C(=O)c4ccccc4)C[C@H]3C)c12` gave a pIC50 of 7.57.

A further data set deals with Human immunodeficiency virus. The data set can be described thus: Antiviral activity against HIV isolate 584.000 030 by replication assay. As to conditions: Human immunodeficiency virus 1, isolate 584.000 030. The data set is classed as functional, organism-based.
As for `COc1ncc(OC)c2c(C(=O)C(=O)N3CCN(C(=O)c4ccccc4)CC3)c[nH]c12`, the pIC50 is 7.52.

Consider `COc1cc(-c2cc(C)no2)ccc1C(=O)C(=O)N1CCN(C(=O)c2ccccc2)C[C@H]1C`, for which the pIC50 was 7.89.

For the compound `COc1ccnc2[nH]cc(C(=O)C(=O)N3CCN(C(=O)c4ccccc4)C[C@H]3C)c12`, the pIC50 was 7.54.

The next data set deals with Human immunodeficiency virus. In words: Antiviral activity against HIV isolate 584.000 220 by replication assay. The class given is functional, organism-based. As to conditions: Human immunodeficiency virus 1, isolate 584.000 220.
Compound `COc1ncc(OC)c2c(C(=O)C(=O)N3CCN(C(=O)c4ccccc4)CC3)c[nH]c12` had a pIC50 of 8.40.

The compound `COc1cc(-c2cc(C)no2)ccc1C(=O)C(=O)N1CCN(C(=O)c2ccccc2)C[C@H]1C` had a pIC50 of 8.52.

In the case of `COc1ccnc2[nH]cc(C(=O)C(=O)N3CCN(C(=O)c4ccccc4)C[C@H]3C)c12`, the negative logarithm of the IC50 (pIC50) is 8.30.

The next data set relates to Human immunodeficiency virus. The data set can be described thus: Antiviral activity against HIV isolate 584.000.098 by replication assay. The class given is functional, organism-based. As to conditions: Human immunodeficiency virus 1, isolate 584.000.098.
On to `COc1ncc(OC)c2c(C(=O)C(=O)N3CCN(C(=O)c4ccccc4)CC3)c[nH]c12`, for which the negative-log IC50 (pIC50) was 6.37.

Consider `COc1cc(-c2cc(C)no2)ccc1C(=O)C(=O)N1CCN(C(=O)c2ccccc2)C[C@H]1C`, for which the pIC50 was 6.52.

Compound `COc1ccnc2[nH]cc(C(=O)C(=O)N3CCN(C(=O)c4ccccc4)C[C@H]3C)c12` showed a pIC50 of 6.40.

The subject of the next data set is Human immunodeficiency virus. In words: Antiviral activity against HIV isolate 584.000 063 by replication assay. The class given is functional, organism-based. The settings on record: Human immunodeficiency virus 1, isolate 584.000 063.
In turn, `COc1ncc(OC)c2c(C(=O)C(=O)N3CCN(C(=O)c4ccccc4)CC3)c[nH]c12` showed a pIC50 of 7.77.

The compound `COc1cc(-c2cc(C)no2)ccc1C(=O)C(=O)N1CCN(C(=O)c2ccccc2)C[C@H]1C` showed a pIC50 of 7.60.

`COc1ccnc2[nH]cc(C(=O)C(=O)N3CCN(C(=O)c4ccccc4)C[C@H]3C)c12` had a pIC50 of 7.34.

For another data set, the system named is Human immunodeficiency virus. In words: Antiviral activity against HIV isolate 584.000 017 by replication assay. The data set is classed as functional, organism-based. The settings on record: Human immunodeficiency virus 1, isolate 584.000 017.
Compound `COc1ncc(OC)c2c(C(=O)C(=O)N3CCN(C(=O)c4ccccc4)CC3)c[nH]c12` gave a pIC50 below 5.00.

Take `COc1cc(-c2cc(C)no2)ccc1C(=O)C(=O)N1CCN(C(=O)c2ccccc2)C[C@H]1C`: the pIC50 was below 5.00.

`COc1ccnc2[nH]cc(C(=O)C(=O)N3CCN(C(=O)c4ccccc4)C[C@H]3C)c12`: the pIC50 was below 5.00.

The next data set concerns Human immunodeficiency virus. The data set can be described thus: Antiviral activity against HIV isolate 584.000 054 by replication assay. As to conditions: Human immunodeficiency virus 1, isolate 584.000 054. The class given is functional, organism-based.
On to `COc1ncc(OC)c2c(C(=O)C(=O)N3CCN(C(=O)c4ccccc4)CC3)c[nH]c12`, for which the negative-log IC50 (pIC50) is 5.15.

`COc1cc(-c2cc(C)no2)ccc1C(=O)C(=O)N1CCN(C(=O)c2ccccc2)C[C@H]1C` gave a pIC50 of 5.45.

In turn, `COc1ccnc2[nH]cc(C(=O)C(=O)N3CCN(C(=O)c4ccccc4)C[C@H]3C)c12` had a pIC50 of 5.26.

The next data set has as its system Human immunodeficiency virus 1. In words: Antiviral activity against HIV1 expressed in 293T cells assessed as protection against viral M33 envelope infection in human U87 cells coexpressing CD4, CCR5 receptors after 72 hrs by luciferase reporter gene pseudoviral assay. The class given is functional, organism-based. The settings on record: Human immunodeficiency virus 1, HEK-293T. The method, boiled down: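 Pseudovirions carry an R5-using envelope cloned from a primary virus isolate. Anti-HIV-1 activity was taken as the 50% inhibitory dose against these pseudovirions.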
Background: A reporter such as luciferase makes a cellular process visible.
Consider `COc1ncc(OC)c2c(C(=O)C(=O)N3CCN(C(=O)c4ccccc4)CC3)c[nH]c12`, for which the pIC50 is 7.59.

Take `COc1cc(-c2cc(C)no2)ccc1C(=O)C(=O)N1CCN(C(=O)c2ccccc2)C[C@H]1C`: the pIC50 was above 8.30.

Turning to `C[C@@H]1CN(C(=O)c2ccccc2)CCN1C(=O)C(=O)c1ccc(-c2cc[nH]n2)nc1`, the pIC50 is 6.00.

Consider `Cc1cc(-c2ccc(C(=O)C(=O)N3CCN(C(=O)c4ccccc4)C[C@H]3C)c(O)c2)on1`, for which the pIC50 was 5.14.

As to `CC1CN(C(=O)c2ccccc2)CCN1C(=O)C(=O)c1ccc(-c2cc[nH]n2)cc1` (racemic), the pIC50 is 6.80.

Turning to `COc1ccnc2[nH]cc(C(=O)C(=O)N3CCN(C(=O)c4ccccc4)C[C@H]3C)c12`, the pIC50 was 8.10.

For the next data set, the system named is Human immunodeficiency virus. The data set can be described thus: Antiviral activity against HIV isolate 584.000 031 by replication assay. The data set is classed as functional, organism-based. The settings on record: Human immunodeficiency virus 1, isolate 584.000 031.
Compound `COc1ncc(OC)c2c(C(=O)C(=O)N3CCN(C(=O)c4ccccc4)CC3)c[nH]c12` showed a pIC50 of 6.62.

In turn, `COc1cc(-c2cc(C)no2)ccc1C(=O)C(=O)N1CCN(C(=O)c2ccccc2)C[C@H]1C` gave a negative-log IC50 (pIC50) of 5.05.

Compound `COc1ccnc2[nH]cc(C(=O)C(=O)N3CCN(C(=O)c4ccccc4)C[C@H]3C)c12` had a pIC50 of 5.10.
